A word on the IC50: it is the point on the concentration scale where inhibition reaches its midpoint. Higher therefore signals weaker potency in that assay.

One test relates to HFL1. As to the kind of experiment: Cytotoxicity against human HFL1 cells after 24 hrs by MTT assay. The class given is cell-based. The following applies: HFL1, 24 h. A digest of the protocol: (§1)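 Grown in DMEM with 10% fetal calf serum, 2 mM L-glutamine and penicillin/streptomycin at 37 °C, 5% CO2. 10^4 cells/well adhered 24 h before serial dilutions were added (DMSO stock diluted in medium, final DMSO <1%), in parallel triplicate wells. After 24 h exposure, MTT added for 4 h. Formazan dissolved in DMSO; viability read as absorbance at 570 nm.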
Background: Tetrazolium dyes change colour on reduction, which living cells bring about.

The nature of test [1]: Cytotoxicity against human EVC304 cells after 24 hrs by MTT assay. It is filed as cell-based. Conditions: EVC304, 24 h. The essentials: (§2)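 Cells kept at 37 °C, 5% CO2 in RPMI-1640 with 10% fetal calf serum, subcultured twice weekly. Plated at 10^4 cells/well and allowed to adhere 24 h. Serial dilutions added from DMSO stock diluted in RPMI-1640, final DMSO below 1%, triplicate wells. After 24 h, MTT added for 4 h. Formazan dissolved in DMSO, absorbance read at 570 nm.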

Test [2] can be described thus: Cytotoxicity against human BGC803 cells after 24 hrs by MTT assay. It is filed as functional, cell-based. Conditions: BGC803, 24 h. The essentials: as §2
Another test concerns MCF7. As to the kind of experiment: Cytotoxicity against human MCF7 cells after 24 hrs by MTT assay. The class given is functional, cell-based. Conditions: MCF7, 24 h. The essentials:
as §1

The test system of another test is HepG2. Put plainly: Cytotoxicity against human HepG2 cells after 24 hrs by MTT assay. Conditions: HepG2, 24 h. It is filed as functional, cell-based. A digest of the protocol: as §1

Regarding `CC1(C)CC[C@]2(C(=O)O)CC[C@]3(C)C(=CC[C@@H]4[C@@]5(C)CC[C@H](O)[C@@](C)(C(=O)O[C@@H]6O[C@H](CO[C@@H]7O[C@H](CO)[C@@H](O)[C@H](O)[C@H]7O[C@@H]7O[C@H](CO)[C@@H](O)[C@H](O)[C@H]7O)[C@@H](O)[C@H](O[C@@H]7O[C@H](CO)[C@@H](O)[C@H](O)[C@H]7O)[C@H]6O)[C@@H]5CC[C@]43C)[C@@H]2C1` [VACCAROID C], the IC50 in the test on HFL1 was 3.8 µM; in test [1], 8.7 µM; in test [2], 9.4 µM; in the test with MCF7, above 10 µM; in the test with HepG2, above 10 µM.

As to `CC1(C)CC[C@]2(C(=O)O[C@@H]3O[C@H](CO[C@@H]4O[C@H](CO)[C@@H](O)[C@H](O)[C@H]4O[C@@H]4O[C@H](CO)[C@@H](O)[C@H](O)[C@H]4O)[C@@H](O)[C@H](O[C@@H]4O[C@H](CO)[C@@H](O)[C@H](O)[C@H]4O)[C@H]3O)CC[C@]3(C)C(=CC[C@@H]4[C@@]5(C)CC[C@H](O[C@@H]6OC[C@H](O)[C@H](O)[C@H]6O)[C@@](C)(C(=O)O)[C@@H]5CC[C@]43C)[C@@H]2C1` [DIANVERSICOSIDE G], the IC50 in the test on HFL1 is 3.3 µM; in test [1], 6.2 µM; in test [2], 6.8 µM; in the test on MCF7, above 10 µM; in the test on HepG2, above 10 µM.

On to `CC1(C)CC[C@]2(C(=O)O[C@@H]3O[C@H](CO[C@@H]4O[C@H](COC(=O)C[C@@](C)(O)CC(=O)O)[C@@H](O)[C@H](O)[C@H]4O[C@@H]4O[C@H](CO)[C@@H](O)[C@H](O)[C@H]4O)[C@@H](O)[C@H](O[C@@H]4O[C@H](CO)[C@@H](O)[C@H](O)[C@H]4O)[C@H]3O)[C@H](O)C[C@]3(C)C(=CC[C@@H]4[C@@]5(C)CC[C@H](O)[C@@](C)(C(=O)O)[C@@H]5CC[C@]43C)[C@@H]2C1` [DIANVERSICOSIDE B], for which the IC50 in the test with HFL1 is 3.1 µM; in test [1], 7.7 µM; in test [2], 5.7 µM; in the test on MCF7, above 10 µM; in the test with HepG2 it was above 10 µM.

In the case of `CC1(C)CC[C@]2(C(=O)O[C@@H]3O[C@H](CO[C@@H]4O[C@H](CO)[C@@H](O)[C@H](O)[C@H]4O[C@@H]4O[C@H](CO)[C@@H](O)[C@H](O)[C@H]4O)[C@@H](O)[C@H](O[C@@H]4O[C@H](CO)[C@@H](O)[C@H](O)[C@H]4O)[C@H]3O)CC[C@]3(C)C(=CC[C@@H]4[C@@]5(C)CC[C@H](O)[C@@](C)(C(=O)O)[C@@H]5CC[C@]43C)[C@@H]2C1` [VACCAROID A], the IC50 in the test with HFL1 is 7.8 µM; in test [1], 4.1 µM; in test [2], 5.3 µM; in the test on MCF7 it was above 10 µM; in the test with HepG2 it was above 10 µM.

Turning to `CC1(C)CC[C@]2(C(=O)O[C@@H]3O[C@H](CO[C@@H]4O[C@H](COC(=O)C[C@@](C)(O)CC(=O)O)[C@@H](O)[C@H](O)[C@H]4O[C@@H]4O[C@H](CO)[C@@H](O)[C@H](O)[C@H]4O)[C@@H](O)[C@H](O)[C@H]3O)[C@H](O)C[C@]3(C)C(=CC[C@@H]4[C@@]5(C)CC[C@H](O)[C@@](C)(C(=O)O[C@@H]6O[C@H](CO)[C@@H](O)[C@H](O)[C@H]6O)[C@@H]5CC[C@]43C)[C@@H]2C1` [DIANVERSICOSIDE A], the IC50 with HFL1 is 2.8 µM; in test [1], 8.4 µM; in test [2], 6.2 µM; in the test on MCF7 it was above 10 µM; with HepG2, above 10 µM.

For the molecule `CC1(C)CC[C@]2(C(=O)O[C@@H]3O[C@H](CO[C@@H]4O[C@H](CO)[C@@H](O)[C@H](O)[C@H]4O[C@@H]4O[C@H](CO)[C@@H](O)[C@H](O)[C@H]4O)[C@@H](O)[C@H](O)[C@H]3O)[C@H](O)C[C@]3(C)C(=CC[C@@H]4[C@@]5(C)CC[C@H](O)[C@@](C)(C(=O)O[C@@H]6O[C@H](CO)[C@@H](O)[C@H](O)[C@H]6O)[C@@H]5CC[C@]43C)[C@@H]2C1` [DIANVERSICOSIDE F], the IC50 in the test on HFL1 is 4.4 µM; in test [1], 9.6 µM; in test [2] it was 9.7 µM; in the test on MCF7, above 10 µM; in the test on HepG2 it was above 10 µM.

Consider `CC1(C)CC[C@]2(C(=O)O[C@@H]3O[C@H](CO[C@@H]4O[C@H](CO)[C@@H](O)[C@H](O)[C@H]4O[C@@H]4O[C@H](CO)[C@@H](O)[C@H](O)[C@H]4O)[C@@H](O)[C@H](O[C@@H]4O[C@H](CO)[C@@H](O)[C@H](O)[C@H]4O)[C@H]3O)[C@H](O)C[C@]3(C)C(=CC[C@@H]4[C@@]5(C)CC[C@H](O)[C@@](C)(C(=O)O[C@@H]6O[C@H](CO)[C@@H](O)[C@H](O)[C@H]6O)[C@@H]5CC[C@]43C)[C@@H]2C1` [DIANVERSICOSIDE E], for which the IC50 is 3.5 µM in the test with HFL1; 9.1 µM in test [1]; 7.4 µM in test [2]; above 10 µM in the test with MCF7; above 10 µM in the test with HepG2.

As for `CC1(C)CC[C@]2(C(=O)O[C@@H]3O[C@H](CO[C@@H]4O[C@H](COC(=O)C[C@@](C)(O)CC(=O)O)[C@@H](O)[C@H](O)[C@H]4O[C@@H]4O[C@H](CO)[C@@H](O)[C@H](O)[C@H]4O)[C@@H](O)[C@H](O[C@@H]4O[C@H](CO)[C@@H](O)[C@H](O)[C@H]4O)[C@H]3O)CC[C@]3(C)C(=CC[C@@H]4[C@@]5(C)CC[C@H](O)[C@@](C)(C(=O)O)[C@@H]5CC[C@]43C)[C@@H]2C1` [DIANVERSICOSIDE D], the half-maximal inhibitory concentration (IC50) in the test on HFL1 is 3.4 µM; in test [1], 3.9 µM; in test [2], 2.9 µM; in the test with MCF7, above 10 µM; with HepG2, above 10 µM.

The values are drawn from ChEMBL document CHEMBL1151850, “Triterpenoid saponins from Dianthus versicolor” (J Nat Prod, 2009).
